Legend:
[1] = target: T1, human 5-LOX (Homo sapiens, UniProt P09917); assay: Circular dichroism, change in secondary structure; settings: CD
T1 sequence (P09917 1-674): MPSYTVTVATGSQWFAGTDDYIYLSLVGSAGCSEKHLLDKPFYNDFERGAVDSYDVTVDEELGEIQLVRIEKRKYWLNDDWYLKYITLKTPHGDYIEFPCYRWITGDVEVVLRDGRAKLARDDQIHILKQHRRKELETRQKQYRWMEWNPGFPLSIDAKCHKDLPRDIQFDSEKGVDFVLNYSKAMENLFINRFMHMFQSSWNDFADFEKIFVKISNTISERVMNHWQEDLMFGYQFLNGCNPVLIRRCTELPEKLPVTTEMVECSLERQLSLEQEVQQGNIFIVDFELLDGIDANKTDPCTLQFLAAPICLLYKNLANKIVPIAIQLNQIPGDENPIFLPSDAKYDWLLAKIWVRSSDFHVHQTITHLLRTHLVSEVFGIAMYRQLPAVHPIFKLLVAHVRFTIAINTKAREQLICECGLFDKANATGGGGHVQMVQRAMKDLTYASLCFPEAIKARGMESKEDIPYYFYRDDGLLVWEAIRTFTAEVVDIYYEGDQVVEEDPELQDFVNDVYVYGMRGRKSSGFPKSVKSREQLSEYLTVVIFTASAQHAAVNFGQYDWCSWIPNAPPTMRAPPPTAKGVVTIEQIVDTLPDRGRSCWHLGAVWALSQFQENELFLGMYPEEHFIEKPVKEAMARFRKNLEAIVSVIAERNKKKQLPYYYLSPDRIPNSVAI
In short: (§1)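 Native and compound-treated (0.1–10 µM) enzymes in PBS pH 7.4 at final protein 200 µM. CD spectra corrected by subtracting buffer blanks. Percent change in secondary structure (α-helix, β-sheet) calculated with the CAPITO analysis server.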

[2] = test system: CD68-positive inflammatory cell infiltration and TNF-α expression in paw tissue; assay: Immunofluorescence and immunoblot analysis of carrageenan-injected paw tissue; type: in vivo; settings: rat, 400 ppm, compared to the untreated control
In short: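 Paw tissue: 4-µm FFPE sections, citrate pH 6.0 epitope retrieval (99°C, 30 min). Blocked with serum/BSA 40 min. Alexa700-CD68 (1:50) and TNF-α (1:100) overnight at 4°C, Alexa488 secondary for TNF-α. Confocal imaging, stained cells counted by image analysis. Immunoblot: 20 µg protein, 12% SDS-PAGE, PVDF. CD68 and TNF-α (1:100), HRP secondary, ECL, β-actin loading control.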

[3] = target: T2, rat mPGES-1 (Rattus norvegicus, UniProt Q9JHF3); assay: Binding assay using isothermal titration calorimetry
T2 sequence (Q9JHF3 1-153): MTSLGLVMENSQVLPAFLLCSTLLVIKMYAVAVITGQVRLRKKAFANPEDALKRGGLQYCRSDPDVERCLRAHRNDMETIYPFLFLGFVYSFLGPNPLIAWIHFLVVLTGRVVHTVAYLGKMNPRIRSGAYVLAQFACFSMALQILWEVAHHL
In short: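 Rat mPGES-1 isolated from vas deferens and seminal vesicles. Compound (up to 1 mM) and protein (1 mM) dissolved in PBS and degassed. Serial compound injections made into enzyme cell. KD derived by fitting the binding isotherm.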

[4] = target: human COX-1 (Homo sapiens, UniProt P23219); assay: Circular dichroism, change in secondary structure; settings: CD, Human COX-1, LFA-9 10 µM
In short: as §1

[5] = target: T3, human COX-2 (Homo sapiens, UniProt P35354); assay: Circular dichroism, change in secondary structure; settings: CD, Human COX-2, LFA-9 10 µM
T3 sequence (P35354 18-604): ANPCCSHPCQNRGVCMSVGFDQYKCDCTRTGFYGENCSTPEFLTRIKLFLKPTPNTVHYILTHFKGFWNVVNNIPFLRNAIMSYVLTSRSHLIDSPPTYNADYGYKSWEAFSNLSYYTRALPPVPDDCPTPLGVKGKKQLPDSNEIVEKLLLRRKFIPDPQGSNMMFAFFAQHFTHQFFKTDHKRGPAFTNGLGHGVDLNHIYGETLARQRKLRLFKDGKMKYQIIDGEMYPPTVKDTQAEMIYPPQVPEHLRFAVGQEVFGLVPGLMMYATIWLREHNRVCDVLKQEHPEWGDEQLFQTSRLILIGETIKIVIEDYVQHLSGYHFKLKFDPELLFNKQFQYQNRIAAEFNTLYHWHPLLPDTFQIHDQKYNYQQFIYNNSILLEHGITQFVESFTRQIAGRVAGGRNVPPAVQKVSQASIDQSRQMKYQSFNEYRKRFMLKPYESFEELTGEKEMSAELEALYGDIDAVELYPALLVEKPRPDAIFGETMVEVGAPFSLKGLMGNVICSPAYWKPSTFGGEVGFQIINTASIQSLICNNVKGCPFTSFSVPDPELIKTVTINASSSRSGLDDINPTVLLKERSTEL
In short: as §1

[6] = target: T3, human COX-2; assay: Cell-free fluorometric COX-2 assay; type: biochemical; settings: up to the tested range of 1 mM

Chain of human COX-1 (P23219 24-599): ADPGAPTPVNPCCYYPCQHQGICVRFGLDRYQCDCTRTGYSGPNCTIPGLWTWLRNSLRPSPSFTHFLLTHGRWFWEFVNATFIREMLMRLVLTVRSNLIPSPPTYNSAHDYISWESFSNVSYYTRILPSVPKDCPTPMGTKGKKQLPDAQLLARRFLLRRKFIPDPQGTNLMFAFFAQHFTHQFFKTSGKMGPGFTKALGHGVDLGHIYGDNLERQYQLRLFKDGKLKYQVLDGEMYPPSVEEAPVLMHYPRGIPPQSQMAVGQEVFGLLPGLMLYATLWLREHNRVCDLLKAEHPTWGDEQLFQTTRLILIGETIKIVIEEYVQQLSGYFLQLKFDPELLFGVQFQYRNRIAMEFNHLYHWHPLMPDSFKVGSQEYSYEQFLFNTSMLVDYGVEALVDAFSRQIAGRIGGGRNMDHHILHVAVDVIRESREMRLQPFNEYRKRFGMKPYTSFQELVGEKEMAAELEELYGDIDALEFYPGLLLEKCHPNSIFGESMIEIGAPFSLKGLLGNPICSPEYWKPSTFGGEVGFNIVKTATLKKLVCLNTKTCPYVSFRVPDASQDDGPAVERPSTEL

`CC1(C)Cc2c(-c3ccccc3)c(-c3ccc(Cl)cc3)c(CC(=O)NCC(=O)O)n2C1` [LFA-9, 2-[[2-[2-(4-chlorophenyl)-6,6-dimethyl-1-phenyl-5,7-dihydropyrrolizin-3-yl]acetyl]amino]acetic acid] was tested, and the “unfolding of α-helix of 5-LOX” value ([1]; 5-LOX, LFA-9 at 0.1 µM) was 8.7%, the “unfolding of β-sheets of 5-LOX” value ([1]; 5-LOX, LFA-9 at 0.1 µM) was 1% and the “Change in Secondary Structure: unfolding in α-helix” value ([1]; Human 5-LOX, LFA-9 0.12 µM) was 8.7%. For the same compound, the “Change in Secondary Structure: unfolding in β-sheets” value ([1]; Human 5-LOX, LFA-9 0.12 µM) was 1%, the “CD68-positive inflammatory cell infiltration in paw tissue” value [2] was “significantly decreased” and the “expression of TNF-α in paw tissue” value [2] was “significantly decreased”. For the same compound, the Kd [3] was 3.3 µM, the “Change in Secondary Structure” value [4] was “No change in secondary structure” and the “Change in Secondary Structure” value [5] was “No change in secondary structure”. For the same compound, the “inhibition of COX-2 activity” value [6] was “did not show inhibition”.

Reference: PMC7781011 (Journal of Inflammation Research, 2020)
